Measured values published in ChEMBL document CHEMBL2417544, “Design, synthesis and biological evaluation of azithromycin glycosyl derivatives as potential antibacterial agents” (2013).
≈ marks a conversion by molar mass, not a printed value.

Assays:
Format in all cases: functional
Staphylococcus aureus [1] = assay: Antibacterial activity against Staphylococcus aureus ATCC 25923 by standard dilution assay
Outline: (§1)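 Broth dilution MIC per NCCLS guidance. Compounds dissolved in DMSO, serially diluted in growth medium, inoculated and incubated at 35 °C. MIC80 read as the first well with about 80% less growth than the drug-free well. Erythromycin and azithromycin were run as positive controls. Each test was done three times, and values are means of the replicates.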

Escherichia coli [2] = assay: Antibacterial activity against Escherichia coli 236 by standard dilution assay
Outline: (§2)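 Broth dilution MIC per NCCLS guidance. Compounds dissolved in DMSO, serially diluted in growth medium, inoculated and incubated at 35 °C. MIC80 taken as the first well showing roughly 80% less growth than the drug-free well. Each test run three times; values are means of replicates.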

Escherichia coli [3] = assay: Antibacterial activity against Escherichia coli ATCC 25922 by standard dilution assay; outline: as §2
Staphylococcus aureus [4] = assay: Antibacterial activity against methicillin-susceptible Staphylococcus aureus MSSA-1 by standard dilution assay; outline: as §1
Streptococcus pneumoniae [5] = assay: Antibacterial activity against Streptococcus pneumoniae 746 by standard dilution assay; outline: as §2
Streptococcus pyogenes = assay: Antibacterial activity against Streptococcus pyogenes 447 by standard dilution assay; outline: as §2
Staphylococcus aureus [6] = assay: Antibacterial activity against methicillin-resistant Staphylococcus aureus MRSA-1 by standard dilution assay; outline: as §1
Streptococcus pneumoniae [7] = assay: Antibacterial activity against Streptococcus pneumoniae 943 by standard dilution assay; outline: as §2
Streptococcus pneumoniae [8] = assay: Ratio of erythromycin A MIC80 to compound MIC80 for Streptococcus pneumoniae 943
Outline: (§3)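 Ratio of the reference macrolide's MIC80 (azithromycin or erythromycin A, tested in parallel) to the compound's MIC80. Both come from the same NCCLS broth dilution run: DMSO stocks serially diluted in medium, inoculated, 35 °C. MIC80 is the first well with about 80% lower growth than the drug-free control. Triplicate tests, means used.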

Staphylococcus aureus [9] = assay: Ratio of erythromycin A MIC80 to compound MIC80 for methicillin-susceptible Staphylococcus aureus MSSA-1; outline: as §3
Streptococcus pneumoniae [10] = assay: Ratio of erythromycin A MIC80 to compound MIC80 for Streptococcus pneumoniae 746; outline: as §3
Streptococcus pneumoniae [11] = assay: Ratio of azithromycin MIC80 to compound MIC80 for Streptococcus pneumoniae 943; outline: as §3

Compound	MIC80 (Staphylococcus aureus [1]) [µg/mL]	MIC80 (Escherichia coli [2]) [µg/mL]	MIC80 (Escherichia coli [3]) [µg/mL]	MIC80 (Staphylococcus aureus [4]) [µg/mL]	MIC80 (Streptococcus pneumoniae [5]) [µg/mL]	MIC80 (Streptococcus pyogenes) [µg/mL]	MIC80 (Staphylococcus aureus [6]) [µg/mL]	MIC80 (Streptococcus pneumoniae [7]) [µg/mL]	Ratio (Streptococcus pneumoniae [8])	Ratio (Staphylococcus aureus [9])	Ratio (Streptococcus pneumoniae [10])	Ratio (Streptococcus pneumoniae [11])
CC[C@H]1OC(=O)[C@H](C)[C@@H](O[C@H]2C[C@@](C)(OC)[C@@H](OC(=O)NCCO[C@@H]3OC[C@@H](O)[C@H](O)[C@H]3O)[C@H](C)O2)[C@H](C)[C@@H](O[C@@H]2O[C@H](C)C[C@H](N(C)C)[C@H]2O)[C@](C)(O)C[C@@H](C)CN(C)[C@H](C)[C@H]2OC(=O)O[C@@]21C	8 (≈ 8.05 µM)	64 (≈ 64.4 µM)	256 (≈ 257 µM)	16 (≈ 16.1 µM)	4 (≈ 4.02 µM)	16 (≈ 16.1 µM)	16 (≈ 16.1 µM)	2 (≈ 2.01 µM)				
CC[C@H]1OC(=O)[C@H](C)[C@@H](O[C@H]2C[C@@](C)(OC)[C@@H](O)[C@H](C)O2)[C@H](C)[C@@H](O[C@@H]2O[C@H](C)C[C@H](N(C)C)[C@H]2O)[C@](C)(O)C[C@@H](C)C(=O)[C@H](C)[C@@H](O)[C@]1(C)O [ERYTHROMYCIN]	16 (≈ 21.8 µM)	256 (≈ 349 µM)	256 (≈ 349 µM)	16 (≈ 21.8 µM)	16 (≈ 21.8 µM)	32 (≈ 43.6 µM)	16 (≈ 21.8 µM)	8 (≈ 10.9 µM)				
CC[C@H]1OC(=O)[C@H](C)[C@@H](O[C@H]2C[C@@](C)(OC)[C@@H](OC(=O)NCCO[C@@H]3O[C@H](CO)[C@@H](O[C@H]4O[C@H](CO)[C@@H](O)[C@H](O)[C@H]4O)[C@H](O)[C@H]3O)[C@H](C)O2)[C@H](C)[C@@H](O[C@@H]2O[C@H](C)C[C@H](N(C)C)[C@H]2O)[C@](C)(O)C[C@@H](C)CN(C)[C@H](C)[C@H]2OC(=O)O[C@@]21C	32 (≈ 27 µM)	128 (≈ 108 µM)	256 (≈ 216 µM)	16 (≈ 13.5 µM)	16 (≈ 13.5 µM)	32 (≈ 27 µM)	16 (≈ 13.5 µM)	8 (≈ 6.74 µM)				
CC[C@H]1OC(=O)[C@H](C)[C@@H](O[C@H]2C[C@@](C)(OC)[C@@H](OC(=O)NCCO[C@@H]3O[C@H](CO)[C@@H](O)[C@H](O)[C@H]3O)[C@H](C)O2)[C@H](C)[C@@H](O[C@@H]2O[C@H](C)C[C@H](N(C)C)[C@H]2O)[C@](C)(O)C[C@@H](C)CN(C)[C@H](C)[C@H]2OC(=O)O[C@@]21C	8 (≈ 7.81 µM)	64 (≈ 62.5 µM)	128 (≈ 125 µM)	2 (≈ 1.95 µM)	2 (≈ 1.95 µM)	16 (≈ 15.6 µM)	16 (≈ 15.6 µM)	1 (≈ 0.976 µM)	8	8	8	4
CC[C@H]1OC(=O)[C@H](C)[C@@H](O[C@H]2C[C@@](C)(OC)[C@@H](OC(=O)NCCO[C@@H]3O[C@H](CO)[C@@H](O)[C@H]3O)[C@H](C)O2)[C@H](C)[C@@H](O[C@@H]2O[C@H](C)C[C@H](N(C)C)[C@H]2O)[C@](C)(O)C[C@@H](C)CN(C)[C@H](C)[C@H]2OC(=O)O[C@@]21C	4 (≈ 4.02 µM)	64 (≈ 64.4 µM)	128 (≈ 129 µM)	8 (≈ 8.05 µM)	8 (≈ 8.05 µM)	64 (≈ 64.4 µM)	8 (≈ 8.05 µM)	4 (≈ 4.02 µM)				
CC[C@H]1OC(=O)[C@H](C)[C@@H](O[C@H]2C[C@@](C)(OC)[C@@H](OC(=O)NCCO[C@@H]3O[C@H](CO)[C@H](O)[C@H](O)[C@H]3O)[C@H](C)O2)[C@H](C)[C@@H](O[C@@H]2O[C@H](C)C[C@H](N(C)C)[C@H]2O)[C@](C)(O)C[C@@H](C)CN(C)[C@H](C)[C@H]2OC(=O)O[C@@]21C	32 (≈ 31.2 µM)	128 (≈ 125 µM)	128 (≈ 125 µM)	4 (≈ 3.91 µM)	2 (≈ 1.95 µM)	64 (≈ 62.5 µM)	32 (≈ 31.2 µM)	1 (≈ 0.976 µM)	8		8	4
CC[C@H]1OC(=O)[C@H](C)[C@@H](O[C@H]2C[C@@](C)(OC)[C@@H](OC(=O)NCCO[C@@H]3O[C@@H](C)[C@H](O)[C@@H](O)[C@H]3O)[C@H](C)O2)[C@H](C)[C@@H](O[C@@H]2O[C@H](C)C[C@H](N(C)C)[C@H]2O)[C@](C)(O)C[C@@H](C)CN(C)[C@H](C)[C@H]2OC(=O)O[C@@]21C	16 (≈ 15.9 µM)	128 (≈ 127 µM)	128 (≈ 127 µM)	2 (≈ 1.98 µM)	8 (≈ 7.93 µM)	64 (≈ 63.5 µM)	8 (≈ 7.93 µM)	4 (≈ 3.97 µM)		8		
CC[C@H]1OC(=O)[C@H](C)[C@@H](O[C@H]2C[C@@](C)(OC)[C@@H](OC(=O)NCCO[C@@H]3O[C@H](CO)[C@@H](O[C@@H]4O[C@H](CO)[C@@H](O)[C@H](O)[C@H]4O)[C@H](O)[C@H]3O)[C@H](C)O2)[C@H](C)[C@@H](O[C@@H]2O[C@H](C)C[C@H](N(C)C)[C@H]2O)[C@](C)(O)C[C@@H](C)CN(C)[C@H](C)[C@H]2OC(=O)O[C@@]21C	16 (≈ 13.5 µM)	128 (≈ 108 µM)	256 (≈ 216 µM)	32 (≈ 27 µM)	16 (≈ 13.5 µM)	64 (≈ 53.9 µM)	32 (≈ 27 µM)	8 (≈ 6.74 µM)				
CC[C@H]1OC(=O)[C@H](C)[C@@H](O[C@H]2C[C@@](C)(OC)[C@@H](O)[C@H](C)O2)[C@H](C)[C@@H](O[C@@H]2O[C@H](C)C[C@H](N(C)C)[C@H]2O)[C@](C)(O)C[C@@H](C)CN(C)[C@H](C)[C@@H](O)[C@]1(C)O [AZITHROMYCIN]	16 (≈ 21.4 µM)	256 (≈ 342 µM)	256 (≈ 342 µM)	2 (≈ 2.67 µM)	8 (≈ 10.7 µM)	32 (≈ 42.7 µM)	16 (≈ 21.4 µM)	4 (≈ 5.34 µM)				
CC[C@H]1OC(=O)[C@H](C)[C@@H](O[C@H]2C[C@@](C)(OC)[C@@H](OC(=O)NCCO[C@@H]3O[C@H](CO)[C@@H](O)[C@H](O)[C@@H]3O)[C@H](C)O2)[C@H](C)[C@@H](O[C@@H]2O[C@H](C)C[C@H](N(C)C)[C@H]2O)[C@](C)(O)C[C@@H](C)CN(C)[C@H](C)[C@H]2OC(=O)O[C@@]21C	8 (≈ 7.81 µM)	64 (≈ 62.5 µM)	128 (≈ 125 µM)	8 (≈ 7.81 µM)	4 (≈ 3.91 µM)	32 (≈ 31.2 µM)	8 (≈ 7.81 µM)	4 (≈ 3.91 µM)				
